Measured values as given in ChEMBL document CHEMBL4325933, “Potent, Selective, and Cell-Penetrating Inhibitors of Kallikrein-Related Peptidase 4 Based on the Cyclic Peptide MCoTI-II” (ACS Med Chem Lett, 2018).
Positions of bridges follow the written chain, without caps; N, C: chain ends. Residues, ends and D or L forms follow the SMILES beside them.

Key:
Kallikrein-4 = Kallikrein-4 (Homo sapiens, UniProt Q9Y5K2); assay: Inhibition of KLK4 (unknown origin) expressed in sf9 cells using Ac-FVQR-pNA as substrate preincubated for 30 mins followed by substrate addition and measured for 7 mins by spectrophotometric method
[1] = Drug uptake in human HeLa cells at 4 uM using Alexa Fluor 488 conjugated test compound after 1 hr by trypan blue dye based flow cytometry relative to HIV-Tat; assay type: ADME, cell-based
Method in brief: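 HeLa cells given Alexa Fluor 488-conjugated peptides (4 μM). Mean fluorescence measured by flow cytometry before and after trypan blue quenching of extracellular signal. Values normalized to the HIV-TAT positive control (post-trypan blue). Three independent experiments, SD; one-way ANOVA with Tukey's post hoc test.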

HeLa = assay: Cytotoxicity against human HeLa cells up to 64 uM after 2 hrs by resazurin dye based assay; assay type: cell-based
Method in brief: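 HeLa cells exposed to peptides for 2 h, concentrations up to 64 μM. Resazurin then added for 18 h at 37 °C. Resorufin absorbance read at 540 and 620 nm, and viability % expressed as the A620/A540 ratio. Three independent experiments, standard deviation.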

Sequence of Kallikrein-4 (Q9Y5K2 whole entry): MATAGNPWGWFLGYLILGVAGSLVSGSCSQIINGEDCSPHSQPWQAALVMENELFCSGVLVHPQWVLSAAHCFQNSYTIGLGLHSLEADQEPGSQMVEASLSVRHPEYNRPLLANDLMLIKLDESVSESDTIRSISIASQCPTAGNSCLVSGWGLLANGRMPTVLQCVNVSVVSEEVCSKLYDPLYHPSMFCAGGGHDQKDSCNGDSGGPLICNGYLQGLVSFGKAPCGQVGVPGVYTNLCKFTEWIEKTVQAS

Ki (Kallikrein-4) | Drug uptake [1] | SMILES | Activity (HeLa)
1.3 nM | – | CC[C@H](C)[C@@H]1NC(=O)[C@@H]2CSSC[C@@H]3NC(=O)[C@H](Cc4ccccc4)NC(=O)CNC(=O)CNC(=O)[C@H](CC(=O)O)NC(=O)[C@H](CO)NC(=O)CNC(=O)[C@H](CO)NC(=O)CNC(=O)[C@@H]4CSSC[C@H](NC(=O)[C@H](CC(=O)O)NC(=O)[C@H](CO)NC(=O)[C@H](CC(=O)O)NC(=O)[C@H](CCCNC(=N)N)NC(=O)[C@H](CCCNC(=N)N)NC(=O)[C@H](CSSC[C@H](NC1=O)C(=O)N[C@@H](CCCNC(=N)N)C(=O)NCC(=O)N[C@@H](CC(N)=O)C(=O)NCC(=O)N[C@@H](Cc1ccc(O)cc1)C(=O)N4)NC(=O)[C@H](CCCCN)NC(=O)[C@H](CCCCN)NC(=O)[C@H](CC(C)C)NC(=O)[C@H]([C@@H](C)CC)NC(=O)[C@H](CCCCN)NC(=O)[C@@H]1CCCN1C3=O)C(=O)N1CCC[C@H]1C(=O)NCC(=O)N[C@@H](C)C(=O)N2 | –
0.13 nM | – | CC[C@H](C)[C@@H]1NC(=O)[C@@H]2CSSC[C@@H]3NC(=O)[C@H](C(C)C)NC(=O)CNC(=O)CNC(=O)[C@H](CC(=O)O)NC(=O)[C@H](CO)NC(=O)CNC(=O)[C@H](CO)NC(=O)CNC(=O)[C@@H]4CSSC[C@H](NC(=O)[C@H](CC(=O)O)NC(=O)[C@H](CO)NC(=O)[C@H](CC(=O)O)NC(=O)[C@H](CCCNC(=N)N)NC(=O)[C@H](CCCNC(=N)N)NC(=O)[C@H](CSSC[C@H](NC1=O)C(=O)N[C@@H](CCCNC(=N)N)C(=O)NCC(=O)N[C@@H](CC(N)=O)C(=O)NCC(=O)N[C@@H](Cc1ccc(O)cc1)C(=O)N4)NC(=O)[C@H](CCCCN)NC(=O)[C@H](CCCCN)NC(=O)[C@H](CC(C)C)NC(=O)[C@H]([C@@H](C)CC)NC(=O)[C@H](CCCCN)NC(=O)[C@H](CCC(N)=O)NC3=O)C(=O)N1CCC[C@H]1C(=O)NCC(=O)N[C@@H](C)C(=O)N2 | –
0.3 nM | Not Active | CC[C@H](C)[C@@H]1NC(=O)[C@@H]2CSSC[C@@H]3NC(=O)[C@H](C(C)C)NC(=O)CNC(=O)CNC(=O)[C@H](CC(=O)O)NC(=O)[C@H](CO)NC(=O)CNC(=O)[C@H](CO)NC(=O)CNC(=O)[C@@H]4CSSC[C@H](NC(=O)[C@H](CC(=O)O)NC(=O)[C@H](CO)NC(=O)[C@H](CC(=O)O)NC(=O)[C@H](CCCNC(=N)N)NC(=O)[C@H](CCCNC(=N)N)NC(=O)[C@H](CSSC[C@H](NC1=O)C(=O)N[C@@H](CCCNC(=N)N)C(=O)NCC(=O)N[C@@H](CC(N)=O)C(=O)NCC(=O)N[C@@H](Cc1ccc(O)cc1)C(=O)N4)NC(=O)[C@H](CCCCN)NC(=O)[C@H](CCCCN)NC(=O)[C@H](CC(C)C)NC(=O)[C@H]([C@@H](C)CC)NC(=O)[C@H](CCCNC(=N)N)NC(=O)[C@@H]1CCCN1C3=O)C(=O)N1CCC[C@H]1C(=O)NCC(=O)N[C@@H](C)C(=O)N2 | –
1.8 nM | Not Active | CC[C@H](C)[C@@H]1NC(=O)[C@@H]2CSSC[C@@H]3NC(=O)[C@H](C(C)C)NC(=O)CNC(=O)CNC(=O)[C@H](CC(=O)O)NC(=O)[C@H](CO)NC(=O)CNC(=O)[C@H](CO)NC(=O)CNC(=O)[C@@H]4CSSC[C@H](NC(=O)[C@H](CC(=O)O)NC(=O)[C@H](CO)NC(=O)[C@H](CC(=O)O)NC(=O)[C@H](CCC(N)=O)NC(=O)[C@H](CCC(N)=O)NC(=O)[C@H](CSSC[C@H](NC1=O)C(=O)N[C@@H](CCCCN)C(=O)NCC(=O)N[C@@H](CC(N)=O)C(=O)NCC(=O)N[C@@H](Cc1ccc(O)cc1)C(=O)N4)NC(=O)[C@H](CCC(N)=O)NC(=O)[C@H](CCC(N)=O)NC(=O)[C@H](CC(C)C)NC(=O)[C@H]([C@@H](C)CC)NC(=O)[C@H](CCCNC(=N)N)NC(=O)[C@@H]1CCCN1C3=O)C(=O)N1CCC[C@H]1C(=O)NCC(=O)N[C@@H](C)C(=O)N2 (cyclo(ACICKGNGYCGSGSDGGVCPRILQQCQQDSDCPG); disulfide 2-19, 4-26, 10-32) | Non-Toxic
